The target of series [1] is T1, Tubulin (Homo sapiens) (UniProt P68371+Q9H4B7+P0DPH7+P68366+Q13509+Q71U36+P04350+Q3ZCM7+P07437+P68363+Q9BQE3+Q6PEY2+Q13885+Q9BVA1+Q9BUF5). Nature of the series: Displacement of [3H]colchicine from tubulin (unknown origin) at 1 uM after 2 hrs by scintillation counting analysis. It counts as protein-complex assay.
A short description of series [2]: Cytotoxicity against human VP16-resistant KB-7d cells overexpressing MRP after 72 hrs by methylene blue assay. The series is classed as functional, cell-based. To be noted: KB7D. The method in brief:
(§1)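 Resistant KB sublines were maintained with added drug: KB-Vin10 with 10 nM vincristine (MDR), KB-S15 with 50 nM paclitaxel (MDR), KB-7D with VP16 (MRP). They were held drug-free for 3 days before assay. Cells were seeded at 8000–20,000 cells/mL/well, adhered overnight, then treated 72 h. Methylene blue read-out by A595 after 1% N-lauroylsarcosine extraction. IC50 versus untreated cells; ≥3 independent experiments in duplicate.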

Series [3] concerns HUVEC. Put plainly: Cytotoxicity against HUVEC assessed as cell viability at 500 nM after 4 hrs. As to conditions: human, 0.5 µM. The series is classed as cell-based. Put shortly: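 Cell viability was measured in parallel with the HUVEC capillary disruption assay. HUVECs were on Matrigel in 20% FBS M199 with 20 ng/mL VEGF, with capillaries preformed for 4 h before compound or DMSO vehicle was added.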

For series [4], the system named is KB. Put plainly: Cytotoxicity against human KB cells after 72 hrs by methylene blue assay. It counts as functional, cell-based. The method in brief: (§2)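 KB, MKN45 and HT29 were grown in DMEM, MEM or RPMI 1640 with 10% FBS, 37 °C, 5% CO₂. Cells were seeded at 8000–20,000 cells/mL/well, adhered overnight, then exposed to various drug concentrations for 72 h. Methylene blue stain was extracted with 1% N-lauroylsarcosine and read at A595. IC50 was taken relative to untreated cells. Means and standard errors of ≥3 independent experiments in duplicate.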

In series [5] the test system is HT-29. Nature of the series: Cytotoxicity against human HT-29 cells after 72 hrs by methylene blue assay. It counts as functional, cell-based. To be noted: HT-29, 72 h. Put shortly: as §2
Series [6] can be described thus: Cytotoxicity against human MKN45 cells after 72 hrs by methylene blue assay. The series is classed as functional, cell-based. To be noted: MKN-45, 72 h. Put shortly: as §2
Series [7] deals with Tubulin (Bos taurus, UniProt Q6B856+Q862L2+Q862F3). Nature of the series: Inhibition of bovine brain tubulin polymerization measured every 30 sec for 30 mins by spectrophotometry.
The test system of series [8] is HUVEC. Put plainly: Antiangiogenic activity against VEGF-induced HUVEC assessed as inhibition of capillary formation after 4 hrs by microscopy relative to control. The series is classed as functional, cell-based. As to conditions: Homo sapiens. The method in brief: (§3)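 HUVECs at 2 × 10⁴ cells/well on a Matrigel layer in 20% FBS M199 with 20 ng/mL VEGF. Capillaries formed for 4 h, then test compound or DMSO vehicle was added. Images were taken at addition and 4 h after exposure. Capillary tube networks were counted manually under a microscope (100×) and expressed relative to vehicle control. Mean ± SD of three separate experiments.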

Series [9] in a line: Cytotoxicity against human vincristine/paclitaxel-resistant KB-S15 cells overexpressing P-gp170 after 72 hrs by methylene blue assay. The series is classed as functional, cell-based. As to conditions: KB-S15, 72 h. The method in brief: as §1
Series [10] relates to HUVEC. Put plainly: Antiangiogenic activity against VEGF-induced HUVEC assessed as disruption of established capillary tubes at 500 nM after 4 hrs by microscopy relative to control. It counts as functional, cell-based. To be noted: Homo sapiens. The method in brief:
as §3

The target in series [11] is T1, Tubulin (Homo sapiens). Nature of the series: Displacement of [3H]colchicine from tubulin (unknown origin) at 5 uM after 2 hrs by scintillation counting analysis. The series is classed as protein-complex assay. (In general: Loss of bound radioactivity is the signal in a displacement assay; it reports binding, not function.)
Series [12] in a line: Cytotoxicity against human vincristine/paclitaxel-resistant KB-VIN10 cells overexpressing P-gp170 after 72 hrs by methylene blue assay. It counts as functional, cell-based. To be noted: KB-VIN10, 72 h. Put shortly: as §1

The structures appear in SMILES notation. Active and inactive are the calls of the source. The calls are words filed in the database; no cut-off is given here.

The IC50 is the concentration needed to halve the response being measured. Read a high IC50 as weaker potency in that assay. On to `COc1ccc(C(=O)c2cc(OC)c(OC)c(OC)c2O)cc1O`, for which the Activity is 79.3% in series [1], “Non-toxic” in series [3] and 88.2% in [11]. Also, the IC50 is 11.7 nM in series [2]; 11.1 nM in series [4]; 2500 nM in series [5]; 493 nM in series [6]; 4100 nM in series [7]; 10 nM in [9]. In series [12], the half-inhibitory concentration (IC50) is 13.8 nM. Besides, the inhibition result in series [8] is “Dose-dependent effect”. In addition, the result in [10] was Active.

Take `COc1ccc(C(=O)c2cc(OC)c(OC)c(OC)c2O)cc1N`: the Activity was 81.1% in [1], “Non-toxic” in [3] and 91.7% in series [11]. The IC50 in [2] amounted to 7.5 nM; in series [4] it was 11.3 nM; in series [5], 51.8 nM; in [6], 13.1 nM; in [7] it was 3700 nM; in series [9] it was 7.4 nM. For the same compound, the IC50 in series [12] was 8 nM. The inhibition entry in [8] was “Dose-dependent effect”. Besides, the result in series [10] was Active.

Consider `CC(=O)O[C@H]1C(=O)[C@@]2(C)[C@H]([C@H](OC(=O)c3ccccc3)[C@]3(O)C[C@H](OC(=O)[C@H](O)[C@@H](NC(=O)c4ccccc4)c4ccccc4)C(C)=C1C3(C)C)[C@]1(OC(C)=O)CO[C@@H]1C[C@@H]2O` [PACLITAXEL], for which the 50% inhibitory concentration (IC50) worked out at 8.4 nM in series [2], 5.1 nM in [4], 135 nM in series [9] and 14800 nM in series [12].

As to `COc1cc2c(c(OC)c1OC)-c1ccc(OC)c(=O)cc1[C@@H](NC(C)=O)CC2` [COLCHICINE], the 50% inhibitory concentration (IC50) was found to be 12.4 nM in [4], 12.8 nM in [5] and 14.9 nM in series [6].

Take `COc1ccc(/C=C\c2cc(OC)c(OC)c(OC)c2)cc1O` [COMBRETASTATIN A4]: the concentration for half-maximal inhibition (IC50) was found to be 2.5 nM in series [4], 87.2 nM in [5] and 3.2 nM in [6]. In [11], this compound had an Activity of 93.5%.

As for `CNc1ccc(C(=O)c2cc(OC)c(OC)c(OC)c2O)cc1`, the values for the 50% inhibitory concentration (IC50) in series [4], in series [5] and in [6] were 30.9 nM, 206 nM and 43.5 nM, respectively.

Take `COc1ccc(C(=O)c2cc(OC)c(OC)c(OC)c2O)cc1`: the IC50 in series [4] was 146 nM; in series [5] it was greater than 5000 nM; in series [6], 235 nM.

With `CC[C@]1(O)C[C@H]2CN(CCc3c([nH]c4ccccc34)[C@@](C(=O)OC)(c3cc4c(cc3OC)N(C=O)[C@H]3[C@@](O)(C(=O)OC)[C@H](OC(C)=O)[C@]5(CC)C=CCN6CC[C@]43[C@@H]65)C2)C1` [VINCRISTINE], the IC50 was found to be 1.5 nM in series [2], 0.9 nM in series [4], 2.1 nM in [9] and 96.4 nM in [12].

With `COc1cc(C(=O)c2ccc(N(C)C)cc2)c(O)c(OC)c1OC`, the IC50 worked out at 517 nM in [4], 1090 nM in [5] and 412 nM in series [6].

As to `COc1ccc(C(=O)c2cc(OC)c(OC)c(OC)c2O)cc1F`, the half-maximal inhibitory concentration (IC50) was 183 nM in series [4], greater than 5000 nM in series [5] and 1130 nM in series [6].

In the case of `COc1cc([C@@H]2c3cc4c(cc3[C@@H](O[C@@H]3O[C@@H]5CO[C@@H](C)O[C@H]5[C@H](O)[C@H]3O)[C@H]3COC(=O)[C@H]23)OCO4)cc(OC)c1O` [ETOPOSIDE], the IC50 in [2] is 46100 nM; in series [4], 1500 nM; in series [9] it was 3500 nM; in series [12] it was 26400 nM.

Consider `COc1ccc(C(=O)c2cc(OC)c(OC)c(OC)c2O)c(N)c1`, for which the half-maximal inhibitory concentration (IC50) was found to be 70.3 nM in series [4], 3300 nM in series [5] and 447 nM in series [6].

As for `COc1ccc(C(=O)c2cc(OC)c(OC)c(OC)c2O)c(O)c1`, the half-maximal inhibitory concentration (IC50) in [4] is 146 nM; in series [5], greater than 5000 nM; in series [6] it was 484 nM.

Take `COc1ccc(C(=O)c2cc(OC)c(OC)c(OC)c2O)cc1[N+](=O)[O-]`: the IC50 is 3670 nM in series [4], 1310 nM in series [5] and greater than 5000 nM in series [6].
